Measurements taken from ChEMBL document CHEMBL1137637, “Quinuclidine derivatives as potential antiparasitics” (Antimicrob Agents Chemother, 2007).
pIC50: −log10 of the molar value. Values after ≈ are worked out from the molar mass of the structure shown.

Experiments:
Leishmania amazonensis [1] = experiment: Inhibition of sterol biosynthesis in Leishmania mexicana amazonensis promastigotes assessed as reduction in endogenous cholesta-7,24-dien-3beta-ol level at 1 uM after 96 hrs by gas-liquid chromatography; format: functional; parameters: scale not given: the % may be the effect or the level left
Procedure, shortened: (§1)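 L. mexicana promastigotes exposed to compound for 96 h. Total lipids extracted and neutral sterols separated from polar lipids by silicic acid column chromatography. Sterols analysed by TLC and by quantitative capillary gas-liquid chromatography with mass spectrometry. Composition expressed as mass % of free sterols, compared with untreated control.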

Trypanosoma cruzi = experiment: Antitrypanosomal activity against trypomastigotes of Trypanosoma cruzi Tulahuen C2C4 containing lacZ gene in rat L6 cells after 4 days by chlorophenol red-beta-D-galactopyranoside/Nonidet assay; format: functional, organism-based; settings: Tulahuen C2C4, L6, 96 h
Procedure, shortened: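 L-6 rat myoblasts seeded at 2,000 cells/well in RPMI 1640 with 10% FBS and 2 mM L-glutamine. After 24 h, 5,000 T. cruzi Tulahuen C2C4 lacZ trypomastigotes added with serial drug dilution. Incubated at 37°C in 5% CO2 for 4 days. CPRG/Nonidet substrate added and colour read at 540 nm after 2–4 h. IC50 from sigmoidal curve. Duplicate determinations.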

Leishmania amazonensis [2] = experiment: Inhibition of sterol biosynthesis in Leishmania mexicana amazonensis promastigotes assessed as reduction in endogenous cholesta-5,7,24-trien-3beta-ol level at 3 uM after 96 hrs by gas-liquid chromatography; format: functional; parameters: scale not given: the % may be the effect or the level left; procedure, shortened: as §1
Leishmania amazonensis [3] = experiment: Inhibition of sterol biosynthesis in Leishmania mexicana amazonensis promastigotes assessed as reduction in endogenous cholesta-7,24-dien-3beta-ol level at 3 uM after 96 hrs by gas-liquid chromatography; format: functional; parameters: scale not given: the % may be the effect or the level left; procedure, shortened: as §1
Leishmania amazonensis [4] = experiment: Inhibition of sterol biosynthesis in Leishmania mexicana amazonensis promastigotes assessed as reduction in endogenous episterol level at 1 uM after 96 hrs by gas-liquid chromatography; format: functional; parameters: scale not given: the % may be the effect or the level left; procedure, shortened: as §1
Leishmania amazonensis [5] = experiment: Inhibition of sterol biosynthesis in Leishmania mexicana amazonensis promastigotes assessed as reduction in exogenous cholesterol level at 3 uM after 96 hrs by gas-liquid chromatography; format: functional; parameters: scale not given: the % may be the effect or the level left; procedure, shortened: as §1
Leishmania amazonensis [6] = experiment: Inhibition of sterol biosynthesis in Leishmania mexicana amazonensis promastigotes assessed as reduction in exogenous cholesterol level at 10 uM after 96 hrs by gas-liquid chromatography; format: functional; parameters: scale not given: the % may be the effect or the level left; procedure, shortened: as §1
Leishmania amazonensis [7] = experiment: Inhibition of sterol biosynthesis in Leishmania mexicana amazonensis promastigotes assessed as reduction in exogenous cholesterol level at 1 uM after 96 hrs by gas-liquid chromatography; format: functional; parameters: scale not given: the % may be the effect or the level left; procedure, shortened: as §1
Plasmodium falciparum = experiment: Antiplasmodial activity after 48 hrs against chloroquine and pyrimethamine-resistant Plasmodium falciparum K1 in human erythrocytes by [3H]hypoxanthine uptake; format: functional, organism-based
Procedure, shortened: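 P. falciparum K1 in human red cells in RPMI 1640 with 5% Albumax, exposed to serial drug dilutions. Incubated 48 h at 37°C under reduced oxygen, then 0.5 μCi [³H]hypoxanthine per well for 24 h more. Cells harvested onto glass-fibre filters and counted by scintillation. Result expressed as % of untreated control, with IC50 from sigmoidal curve. Duplicate, plus an independent repeat for actives.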

Leishmania amazonensis [8] = experiment: Inhibition of sterol biosynthesis in Leishmania mexicana amazonensis promastigotes assessed as reduction in endogenous episterol level at 3 uM after 96 hrs by gas-liquid chromatography; format: functional; parameters: scale not given: the % may be the effect or the level left; procedure, shortened: as §1
Leishmania amazonensis [9] = experiment: Inhibition of sterol biosynthesis in Leishmania mexicana amazonensis promastigotes assessed as reduction in endogenous cholesta-5,7,24-trien-3beta-ol level at 1 uM after 96 hrs by gas-liquid chromatography; format: functional; parameters: scale not given: the % may be the effect or the level left; procedure, shortened: as §1
Leishmania amazonensis [10] = experiment: Antileishmanial activity against Leishmania mexicana amazonensis promastigotes by trypan blue exclusion method; format: functional, organism-based
Procedure, shortened: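 L. mexicana amazonensis promastigotes cultured in liver infusion-tryptose medium with lactalbumin and 10% FCS at 26°C, unagitated. Cultures started at 2 × 10⁶ cells/ml and drug added at 0.5–1 × 10⁷ cells/ml. Density counted by electronic particle counter and hemocytometer. Viability by trypan blue exclusion. Triplicate growth experiments.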

Leishmania amazonensis [11] = experiment: Inhibition of sterol biosynthesis in Leishmania mexicana amazonensis promastigotes assessed as reduction in endogenous 5-dehydro episterol level at 1 uM after 96 hrs by gas-liquid chromatography; format: functional; parameters: scale not given: the % may be the effect or the level left; procedure, shortened: as §1
L6 = experiment: Cytotoxicity against rat L6 cells after 72 hrs by resazurin assay; format: cell-based; settings: L6, 72 h
Procedure, shortened: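 L-6 cells seeded at 4 × 10⁴ cells/ml in RPMI 1640 with 10% FBS and 2 mM L-glutamine. After 24 h, medium replaced with serial drug dilution and incubated for 72 h at 37°C in 5% CO2. Resazurin added for 2–4 h, fluorescence read at ex 536/em 588 nm. IC50 from sigmoidal curve. Duplicate, with an independent repeat for actives.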

[12] = test system: Trypanosoma brucei rhodesiense; experiment: Trypanocidal activity against Trypanosoma brucei rhodesiense STIB 900 bloodstream form after 72 hrs by resazurin assay; format: functional, organism-based; settings: STIB 900, 72 h
Procedure, shortened: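 T. b. rhodesiense STIB 900 bloodstream forms in MEM with 2-mercaptoethanol and 15% heat-inactivated horse serum, with serial drug dilutions. Incubated 72 h at 37°C in 5% CO2. Resazurin added for 2–4 h more, fluorescence read at ex 536/em 588 nm. IC50 from sigmoidal curve. Duplicate, with an independent repeat for actives.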

Leishmania donovani = experiment: Antileishmanial activity against Leishmania donovani MHOM/ET/67/L82 axenic amastigotes after 72 hrs by resazurin assay; format: functional, organism-based; settings: MHOM/ET/67/L82, 72 h
Procedure, shortened: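 L. donovani MHOM/ET/67/L82 amastigotes grown axenically at 37°C in synthetic minimal medium at pH 5.4 with 10% heat-inactivated FBS under 5% CO2. 1 × 10⁵ amastigotes per well with seven threefold dilutions, 30 to 0.041 μg/ml. After 72 h, resazurin added for 2–4 h more. Fluorescence read at ex 536/em 588 nm. IC50 taken from sigmoidal curve. Run in duplicate, with an independent repeat for actives.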

[13] = molecular target: T1, Farnesyltransferase, putative (Leishmania major, UniProt Q4Q5W4); experiment: Inhibition of Leishmania major recombinant squalene synthase expressed in Escherichia coli by liquid scintillation counter
T1 sequence (Q4Q5W4 whole entry): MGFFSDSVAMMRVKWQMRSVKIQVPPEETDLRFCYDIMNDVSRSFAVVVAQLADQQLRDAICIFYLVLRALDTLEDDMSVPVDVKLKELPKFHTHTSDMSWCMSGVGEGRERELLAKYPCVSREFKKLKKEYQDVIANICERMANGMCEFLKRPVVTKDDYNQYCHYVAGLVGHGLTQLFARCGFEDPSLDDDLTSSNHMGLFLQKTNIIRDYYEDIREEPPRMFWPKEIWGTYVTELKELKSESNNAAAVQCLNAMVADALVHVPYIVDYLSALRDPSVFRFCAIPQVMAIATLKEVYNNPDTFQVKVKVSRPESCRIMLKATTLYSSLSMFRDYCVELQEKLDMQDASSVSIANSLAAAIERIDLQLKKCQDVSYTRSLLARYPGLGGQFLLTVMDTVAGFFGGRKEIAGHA
Procedure, shortened: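 Soluble E. coli extract expressing L. major SQS truncated by 16 N-terminal and 40 C-terminal residues. Buffer: 50 mM phosphate pH 7.4, 20 mM MgCl2, 5 mM CHAPS, 1% Tween 80, 10 mM DTT, BSA, 0.25 mM NADPH, and a glucose-6-phosphate/G6PDH regenerating system. Substrate 0.5 μM radiolabelled farnesyl pyrophosphate. Squalene band counted by scintillation. IC50 from hyperbolic plot of five concentrations in duplicate, usually run twice.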

Leishmania amazonensis [14] = experiment: Inhibition of sterol biosynthesis in Leishmania mexicana amazonensis promastigotes assessed as reduction in endogenous 5-dehydro episterol level at 3 uM after 96 hrs by gas-liquid chromatography; format: functional; parameters: scale not given: the % may be the effect or the level left; procedure, shortened: as §1
Leishmania amazonensis [15] = experiment: Inhibition of sterol biosynthesis in Leishmania mexicana amazonensis promastigotes assessed as reduction in exogenous cholesterol level at 0.3 uM after 96 hrs by gas-liquid chromatography; format: functional; parameters: scale not given: the % may be the effect or the level left
Procedure, shortened: (§2)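 Promastigotes grown in liver infusion-tryptose medium with lactalbumin and 10% fetal calf serum at 26°C, static; drug added at 0.5 × 10⁷ to 1 × 10⁷ cells/ml and cells exposed for 96 h. Total lipids extracted; neutral lipids separated from polar lipids by silicic acid column chromatography; free sterols quantified by capillary gas-liquid chromatography and mass spectrometry as mass % of total sterols.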

Squalene synthase = molecular target: T2, Squalene synthase (Homo sapiens, UniProt P37268); experiment: Inhibition of human recombinant squalene synthase expressed in Escherichia coli BL21(DE3 pLysS) by liquid scintillation counter
T2 sequence (P37268 whole entry): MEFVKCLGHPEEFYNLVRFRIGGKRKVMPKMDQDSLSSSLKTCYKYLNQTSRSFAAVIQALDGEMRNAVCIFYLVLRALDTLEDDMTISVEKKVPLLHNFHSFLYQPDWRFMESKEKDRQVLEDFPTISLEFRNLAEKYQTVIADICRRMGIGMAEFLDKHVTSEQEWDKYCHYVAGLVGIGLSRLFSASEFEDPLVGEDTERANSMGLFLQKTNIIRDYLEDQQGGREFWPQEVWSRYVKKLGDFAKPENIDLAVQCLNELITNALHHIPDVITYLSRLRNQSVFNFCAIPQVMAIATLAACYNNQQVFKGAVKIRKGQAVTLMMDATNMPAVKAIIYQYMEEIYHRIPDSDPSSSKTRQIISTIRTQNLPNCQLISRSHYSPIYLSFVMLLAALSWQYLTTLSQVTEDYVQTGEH
Procedure, shortened: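 Human SQS in extracts of E. coli BL21(DE3 pLysS) carrying pHSS16, assayed under the same conditions as the L. major enzyme. Buffer: phosphate pH 7.4, MgCl2, CHAPS, Tween 80, DTT, BSA, and NADPH with a regenerating system. Substrate 0.5 μM radiolabelled farnesyl pyrophosphate. Squalene band radioactivity counted by scintillation.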

Leishmania amazonensis [16] = experiment: Inhibition of sterol biosynthesis in Leishmania mexicana amazonensis promastigotes assessed as reduction in endogenous episterol level at 0.3 uM after 96 hrs by gas-liquid chromatography; format: functional; parameters: scale not given: the % may be the effect or the level left; procedure, shortened: as §2
Leishmania amazonensis [17] = experiment: Inhibition of sterol biosynthesis in Leishmania mexicana amazonensis promastigotes assessed as reduction in endogenous 5-dehydro episterol level at 0.3 uM after 96 hrs by gas-liquid chromatography; format: functional; parameters: scale not given: the % may be the effect or the level left; procedure, shortened: as §2
Leishmania amazonensis [18] = experiment: Inhibition of sterol biosynthesis in Leishmania mexicana amazonensis promastigotes assessed as reduction in endogenous episterol level at 0.1 uM after 96 hrs by gas-liquid chromatography; format: functional; parameters: scale not given: the % may be the effect or the level left; procedure, shortened: as §1
Leishmania amazonensis [19] = experiment: Inhibition of sterol biosynthesis in Leishmania mexicana amazonensis promastigotes assessed as reduction in endogenous 5-dehydro episterol level at 0.1 uM after 96 hrs by gas-liquid chromatography; format: functional; parameters: scale not given: the % may be the effect or the level left; procedure, shortened: as §1
Leishmania amazonensis [20] = experiment: Inhibition of sterol biosynthesis in Leishmania mexicana amazonensis promastigotes assessed as reduction in exogenous cholesterol level at 0.1 uM after 96 hrs by gas-liquid chromatography; format: functional; parameters: scale not given: the % may be the effect or the level left; procedure, shortened: as §1

| Structure (SMILES) | pIC50 (Trypanosoma cruzi) | Activity (Leishmania amazonensis [2]) [%] | Activity (Leishmania amazonensis [3]) [%] | Activity (Leishmania amazonensis [4]) [%] | Activity (Leishmania amazonensis [5]) [%] | Activity (Leishmania amazonensis [7]) [%] | pIC50 (Plasmodium falciparum) | Activity (Leishmania amazonensis [8]) [%] | Activity (Leishmania amazonensis [9]) [%] | MIC (Leishmania amazonensis [10]) [µM] | Activity (Leishmania amazonensis [11]) [%] | pIC50 (L6) | pIC50 [12] | pIC50 (Leishmania donovani) | pIC50 [13] | Activity (Leishmania amazonensis [14]) [%] | Activity (Leishmania amazonensis [15]) [%] | pIC50 (Squalene synthase) | Activity (Leishmania amazonensis [16]) [%] | Activity (Leishmania amazonensis [17]) [%] | also measured |
| --- | --- | --- | --- | --- | --- | --- | --- | --- | --- | --- | --- | --- | --- | --- | --- | --- | --- | --- | --- | --- | --- |
| OC[C@H]1CC2CCN1C[C@@H]2C#Cc1ccc(-c2ccccc2)cc1 (some centres not stated) | 5.24 | 32.7 | 10.7 | 7.6 | 14 | 15.4 | 5.85 | 6.6 | 20.1 | 10 (≈ 3.17 µg/mL) | 49.3 | 4.96 | 6.30 | 4.47 | < 6.00 | 36 | – | – | – | – | Activity (Leishmania amazonensis [1]): 7.6%; Activity (Leishmania amazonensis [6]): >99% |
| COc1ccc2cc(C3=CN4CCC3CC4)ccc2c1 | 4.99 | – | – | 15.8 | – | 41.2 | 5.05 | – | – | 0.3 (≈ 0.0796 µg/mL) | 43 | 4.01 | 5.66 | 5.85 | 6.31 | – | 13.9 | 5.55 | 13.4 | 72.7 | – |
| CC(C)(C)[Si](C)(C)Oc1ccc(C2=CN3CCC2CC3)cc1 | 4.79 | 10.7 | 4.8 | 7.1 | 55.4 | 29.2 | 5.39 | 7.9 | 9 | 3 (≈ 0.947 µg/mL) | 54.7 | 4.62 | 5.68 | 4.51 | < 6.00 | 21.2 | – | – | – | – | – |
| C1=C(c2ccc(OCc3ccccc3)cc2)C2CCN1CC2 | 5.51 | – | – | – | – | – | 5.32 | – | – | 0.3 (≈ 0.0874 µg/mL) | – | 4.33 | 5.96 | 5.96 | 7.00 | – | 52.9 | 6.60 | 22.9 | 24.2 | Activity (Leishmania amazonensis [18]): 15.4%; Activity (Leishmania amazonensis [19]): 53%; Activity (Leishmania amazonensis [20]): 31.6% |
